The results in this text go back to ChEMBL document CHEMBL5674885, “HIV-1 Vpr counteracts HLTF-mediated restriction of HIV-1 infection in T cells” (Proc Natl Acad Sci U S A, 2019).

The structures appear in SMILES notation. Activity calls are given as the source filed them. No cut-off for these calls is given here. Bounds are passed on as bounds.

A short description of data set [1]: Cytotoxicity in human CEM.SS T cells assessed as cell viability level at 3 uM. To be noted: time 7 day, read-out: Activity. The data set is classed as toxicity, cell-based.
Data set [2] addresses T1, Aberrant vpr protein (Human immunodeficiency virus 1) (UniProt Q77YF9).
T1 sequence (whole entry): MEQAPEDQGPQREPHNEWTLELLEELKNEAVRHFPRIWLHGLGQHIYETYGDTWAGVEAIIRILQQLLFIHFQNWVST
As to the kind of experiment: Modulation of HIV-1 Vpr-dependent enhancement of HIV-1 replication in human CEM.SS T cells assessed as effect on percentages of cell-associated HIV-1 DNA at 3 uM added starting 12 hrs before HIV-1 infection until 7 dpi. In kind it is cell-based. The settings on record: time 7.0 day. In outline:
(§1)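 CEM.SS cells held in drug from ~12 h before infection to 7 dpi, infected (1×10⁵ cells) with a DNase-treated, qPCR-normalized 1:1 mix of NL4-3 reporters HIV-1.mRFP.vpr.wt and HIV-1.RFP.vpr.Q8*, combined moi 0.006–0.02. Density was reset on 3 and 5 dpi, and only cultures with <5% RFP⁺ cells at 7 dpi were kept. Share of each virus DNA at 7 dpi came from SYBR qPCR of RFP/mRFP amplicons against plasmid standards; three biological replicates.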

Data set [3] concerns the target T1, Aberrant vpr protein (Human immunodeficiency virus 1). As to the kind of experiment: Modulation of HIV-1 Vpr-dependent enhancement of HIV-1 replication in human CEM.SS T cells assessed as effect on percentages of cell-associated HIV-1 DNA at 10 uM added starting 12 hrs before HIV-1 infection until 7 dpi. The settings on record: time 7.0 day. In kind it is cell-based. In a few lines:
as §1

The nature of data set [4]: Cytotoxicity in human CEM.SS T cells assessed as cell viability level at 10 uM. The data set is classed as toxicity, cell-based. To be noted: time 7 day, read-out: Activity.
Data set [5] is described as follows: Cytotoxicity in human CEM.SS T cells assessed as cell viability level at 200 nM. The data set is classed as toxicity, cell-based. To be noted: time 7 day, read-out: Activity.
For data set [6], the target named is T1, Aberrant vpr protein (Human immunodeficiency virus 1). Put plainly: Modulation of HIV-1 Vpr-dependent enhancement of HIV-1 replication in human CEM.SS T cells assessed as effect on percentages of cell-associated HIV-1 DNA at 200 nM added starting 12 hrs before HIV-1 infection until 7 dpi. The settings on record: time 7.0 day. In kind it is cell-based. In a few lines:
as §1

For data set [7] the target is unchanged. As to the kind of experiment: Modulation of HIV-1 Vpr-dependent enhancement of HIV-1 replication in human CEM.SS T cells assessed as effect on percentages of cell-associated HIV-1 DNA at 1 uM added starting 12 hrs before HIV-1 infection until 7 dpi. To be noted: time 7.0 day. The data set is classed as cell-based. In outline:
as §1

A short description of data set [8]: Cytotoxicity in human CEM.SS T cells assessed as cell viability level at 1 uM. The data set is classed as toxicity, cell-based. To be noted: time 7 day, read-out: Activity.
The nature of data set [9]: Cytotoxicity in human CEM.SS T cells assessed as cell viability level at 1 nM. In kind it is toxicity, cell-based. To be noted: time 7 day, read-out: Activity.
Data set [10] concerns the target T1, Aberrant vpr protein (Human immunodeficiency virus 1). As to the kind of experiment: Modulation of HIV-1 Vpr-dependent enhancement of HIV-1 replication in human CEM.SS T cells assessed as effect on percentages of cell-associated HIV-1 DNA at 1 nM added starting 12 hrs before HIV-1 infection until 7 dpi. To be noted: time 7.0 day. In kind it is cell-based. In a few lines: as §1

A short description of data set [11]: Cytotoxicity in human CEM.SS T cells assessed as cell viability level at 2 uM. In kind it is toxicity, cell-based. The settings on record: time 7 day, read-out: Activity.
Data set [12] has as its target T1, Aberrant vpr protein (Human immunodeficiency virus 1). Put plainly: Modulation of HIV-1 Vpr-dependent enhancement of HIV-1 replication in human CEM.SS T cells assessed as effect on percentages of cell-associated HIV-1 DNA at 2 uM added starting 12 hrs before HIV-1 infection until 7 dpi. The data set is classed as cell-based. The settings on record: time 7.0 day. In a few lines:
as §1

Data set [13] can be described thus: Cytotoxicity in human CEM.SS T cells assessed as cell viability level at 0.67 uM. The data set is classed as toxicity, cell-based. To be noted: time 7 day, read-out: Activity.
The target in data set [14] is T1, Aberrant vpr protein (Human immunodeficiency virus 1). As to the kind of experiment: Modulation of HIV-1 Vpr-dependent enhancement of HIV-1 replication in human CEM.SS T cells assessed as effect on percentages of cell-associated HIV-1 DNA at 0.67 uM added starting 12 hrs before HIV-1 infection until 7 dpi. In kind it is cell-based. To be noted: time 7.0 day. In a few lines:
as §1

Regarding `CC1=NN(c2ccc(C(=O)O)cc2)C(=O)/C1=C\c1ccc(-c2cc(C)c(C)cc2[N+](=O)[O-])o1`, the viability at 168 h, 3 µM in data set [1] is greater than 80%. Moreover, the outcome in [2] was inactive.

Regarding `NC(=O)C1CCCc2c1[nH]c1ccc(Cl)cc21` (centres undefined), the outcome in data set [3] was inactive. Also, the viability at 168 h, 10 µM in data set [4] was greater than 80%.

Turning to `O=C(CCCCCCC(=O)Nc1ccccc1)NO` [VORINOSTAT], the viability at 168 h, 0.2 µM in data set [5] is greater than 80%. For the same compound, in data set [6], the result was inactive.

For the compound `COc1cc2c(NC3CCN(C(C)C)CC3)nc(C3CCCCC3)nc2cc1OCCCN1CCCC1`, the result in data set [7] was inactive. The viability at 168 h, 1 µM in data set [8] is greater than 80%.

As for `CC(/C=C/C(=O)NO)=C\[C@@H](C)C(=O)c1ccc(N(C)C)cc1` [TRICHOSTATIN], the viability at 168 h, 0.001 µM in data set [9] was greater than 80%. Besides, in data set [10], the outcome was inactive.

In the case of `CC(C)N(CCCNC(=O)Nc1ccc(C(C)(C)C)cc1)C[C@H]1O[C@@H](n2cc(Br)c3c(N)ncnc32)[C@H](O)[C@@H]1O`, the viability at 168 h, 2 µM in [11] is greater than 80%. In addition, the result in data set [12] was inactive.

In the case of `CCCc1cc(C)[nH]c(=O)c1CNC(=O)c1cc(-c2ccnc(N3CCN(C)CC3)c2)cc2c1cnn2C(C)C`, the viability at 168 h, 0.67 µM in [13] was greater than 80%. Further, the result in data set [14] was inactive.
